From PubChem
CHRM5 antagonist – human M5 muscarinic receptor antagonists, primary screen, CHO cells, Fluo-8 calcium fluorescence. inhibition, % at 3 µM. hit rate 0.59% among 360,000. Muscarinic acetylcholine receptor M5 (Homo sapiens), P08912. CHO-hM5 cells, ACh EC80;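 active = inhibition above a per-plate cutoff, the mean of that plate's test compounds plus 3 SD, cut at about 27% in these data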
CHRM5 agonist – human M5 muscarinic receptor agonists, primary screen, CHO-K1 cells, Fluo-8 calcium fluorescence; Muscarinic acetylcholine receptor M5 (Homo sapiens), P08912; CHO-K1 hM5 cells; 0% DMSO wells, 100% maximal acetylcholine response; activation, % at 3 µM; hit rate 0.19% among 360,000;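 active = activation above the run's mean over test compounds plus 3 SD, cut at about 23% in these data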;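 also: signal is peak over basal fluorescence ratio across the kinetic read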
M5 PAM – human M5 muscarinic receptor positive allosteric modulators, primary screen, CHO-K1 cells, Fluo-8 calcium fluorescence | Muscarinic acetylcholine receptor M5 (Homo sapiens), P08912 | CHO-K1 hM5, ACh EC20 PAM; 0% = ACh EC20, 100% = ACh EC100 | activation, % at 3 µM | hit rate 0.3% among 360,000 | AID 624038, 2012;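 active = activation above the run cutoff, the mean activation of all test compounds plus 3 SD, cut at about 18% in these data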
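Probe or stimulus: acetylcholine, EC20 level; Assay system: human M5 receptor in CHO-K1 cells; Schedule: compound preincubation 140 s before EC20 acetylcholine addition; Technique: intracellular calcium via Fluo-8 fluorescence; Dosing: single-point, 3 µM nominal; Read-out basis: percent activation from peak-over-basal fluorescence ratio, scaled EC20-to-EC100 acetylcholine; Repeats: one well per compound, no replicates.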
M4 ag – human M4 muscarinic receptor agonists, primary screen, CHO-K1 cells, Fluo-8 calcium fluorescence. Muscarinic acetylcholine receptor M4 (Homo sapiens), P08173. hit rate 0.14% among 360,000. activation, % at 3 µM. CHO-K1 hM4/Gqi5; vehicle 0%, full acetylcholine response 100%. AID 624127, 2012;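 active = activation above the run mean over all test wells plus 3 SD, cut at about 32% in these data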;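 also: peak over basal fluorescence ratio per well then scaled between controls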
Target sequence (P08173 whole entry, looked up): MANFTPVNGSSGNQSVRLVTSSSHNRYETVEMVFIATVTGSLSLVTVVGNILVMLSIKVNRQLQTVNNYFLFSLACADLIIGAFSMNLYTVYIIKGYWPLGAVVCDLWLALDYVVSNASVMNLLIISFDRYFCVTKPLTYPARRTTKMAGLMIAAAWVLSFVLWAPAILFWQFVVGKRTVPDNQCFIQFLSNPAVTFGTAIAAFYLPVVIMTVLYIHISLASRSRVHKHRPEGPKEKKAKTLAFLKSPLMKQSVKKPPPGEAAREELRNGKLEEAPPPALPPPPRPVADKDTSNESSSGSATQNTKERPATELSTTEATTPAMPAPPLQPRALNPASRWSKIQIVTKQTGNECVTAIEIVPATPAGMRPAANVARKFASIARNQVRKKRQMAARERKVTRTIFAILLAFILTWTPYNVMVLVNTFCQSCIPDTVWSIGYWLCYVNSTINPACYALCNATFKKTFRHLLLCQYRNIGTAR
M4 antag – human M4 muscarinic receptor antagonists, primary screen, CHO cells, Fluo-8 calcium fluorescence. hit rate 0.73% among 360,000. CHO-hM4 cells, ACh EC80. inhibition, % at 3 µM;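 active = inhibition above its plate's cutoff, the mean inhibition of sample wells plus 3 SD, cut at about 27% in these data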
M4 PAM – human M4 muscarinic receptor positive allosteric modulators, primary screen, CHO-K1 cells, Fluo-8 calcium fluorescence | CHO-K1 hM4/Gqi5, ACh EC20; 0% = ACh EC20, 100% = maximal ACh | activation, % at 3 µM | Muscarinic acetylcholine receptor M4 (Homo sapiens), P08173 | hit rate 0.4% among 360,000;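 active = activation above its plate's cutoff, the mean activation of sample wells plus 3 SD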
Large screens that a line does not name were inactive. The list is not random: actives were taken first. Their share in the collection is about 1.8%.

CCN1CCN(c2ccc(NC(=O)c3cc4ccccc4cc3OC)cc2C)CC1	CHRM5 antagonist 56
OCC1(Cc2ccccc2)CCCN(Cc2cn[nH]c2-c2ccccc2)C1 (stereo not given)	CHRM5 antagonist 32
CCN(CC)c1ccc(Nc2nc(Cl)ncc2Br)cc1	none
CCOc1ccc(/C=N/NC(=O)CC(=O)NCc2ccccc2)cc1	M5 PAM 28
CC(OC(=O)CSc1ccc([N+](=O)[O-])cc1)C(=O)NCc1ccccc1 (stereo not given)	none
CCN1/C(=C/C(C)=O)Sc2ccc(OC)cc21	none
Cc1cc(Br)ccc1NC(=O)CN1C(=O)C2C3CC(c4ccccc4)C(C3)C2C1=O (stereo not given)	M4 antag 28.2
CC1(C)O[C@@H]2[C@H](O1)[C@@H](COS(=O)(=O)O)O[C@H]2n1c(=S)[nH]c2c(=O)[nH]c(N)nc21	none
COC(=O)CCSCC(=O)N1N=C(c2ccc(OC)cc2)CC1c1cccc(OC)c1OC (stereo not given)	none
Cc1ccc2cc3cc(C(=O)NCCN4CCOCC4)oc3nc2c1	M5 PAM 20.8
O=c1nc2n(c3ccc(Br)cc13)CCS2	M4 antag 33
C/C(=N\NC(=O)C1CCCC1)c1ccc(Cl)cc1Cl	none
C=C(C)COc1ccc(-c2[nH]ncc2Oc2ccc(OC)cc2)c(O)c1	M4 antag 41
COC(=O)CCCCCCCCCC[N+]1(C)CCCCC1	M4 antag 31
NCCc1nnc(SCc2c(Cl)cccc2Cl)o1	none
CC(OC(=O)c1cccnc1Cl)C(=O)Nc1ccc2c(c1)OCO2 (stereo not given)	none
CSCC[C@H](NC(=O)C1CCC(CNC(=O)[C@@H]2CCCN2C(=O)OC(C)(C)C)CC1)C(=O)O (stereo not given in full)	none
COc1cc([N+](=O)[O-])ccc1NC(=O)NCC1CCN(Cc2ccc(Cl)cc2)CC1	M4 antag 31.8
CCCn1c(SCC(=O)Nc2cccc(S(=O)(=O)NC3=NCCCCC3)c2)nc2ccccc2c1=O	M5 PAM 23.7
CCCCCCCCCCCC1N=C(N)NC(CCCO)=C1C(=O)OC (stereo not given)	none
CC(=O)NS(=O)(=O)c1ccc(NC(=O)CSc2ccc(C)cc2)cc1	M4 PAM 18.8
Cc1ccc(NC(=S)N(C)Cc2cn(C)c3ccccc23)cc1	none
Cc1nc(-c2cccc(NC(=O)C3CCCCC3)c2)cs1	M5 PAM 26.0
CC(=O)/C(C[N+]1(C)CCCCC1)=N\O	CHRM5 antagonist 43, M4 antag 34
COc1ccc(NC(=O)c2c(Nc3ccccc3)sc(C(=O)c3ccc(F)cc3)c2N)cc1	CHRM5 antagonist 28.0
CCC(=O)c1ccc2c(c1)N(CCCN(C)C)c1ccccc1S2	CHRM5 antagonist 74.4, M4 antag 38.9
O=C(O)C1CC(=O)N(CCc2ccc(F)cc2)C1 (stereo not given)	none
CN(C)c1ccc(CNC(=O)CN(C)S(=O)(=O)c2ccc3c(c2)c(=O)n(C)c(=O)n3C)cc1	M4 PAM 16.7
C[C@@]12C(=O)Nc3ccc(F)cc3C(=O)N1[C@H]1c3ccccc3OC[C@@H]1[C@@H]2c1ccccc1	CHRM5 antagonist 57, M4 antag 89
COC(=O)c1c(C)oc2ccc(N(C(=O)c3ccncc3)S(=O)(=O)c3ccc4ccccc4c3)cc12	M4 antag 33.1
CCn1cnc2c1c(=O)[nH]c(=O)n2Cc1ccccc1	none
COc1ccc(CC(N)c2csc(Nc3cccc(OC)n3)n2)cc1 (stereo not given)	none
Cc1ccc(S(=O)(=O)NCCNC(=O)CN2CCOCC2)cc1	none
CCN(CC)S(=O)(=O)c1ccc(N2CCOCC2)c(NC(=O)c2ccc(F)cc2)c1	none
O=C(CCCN1CCN(c2ccccc2)CC1)c1ccc(F)cc1	none
Cc1ccc(S(=O)(=O)N2C=CC(C(F)(F)F)=NCC2)cc1	M4 PAM 18
Cc1ccc(C)c(N2CCN(S(=O)(=O)c3ccc4c(c3)NC(=O)CC(=O)N4)CC2)c1	M4 antag 88
Cc1c(P(=S)(c2ccccc2)c2ccccc2)[n+]2ccccc2n1C/C=C/c1ccccc1	M4 antag 29
CC1NC(=O)c2cc3ccccc3cc2-n2c1nc1ccccc1c2=O (stereo not given)	none
CCCCOc1ccc(Cc2c(O)nc(SC)[nH]c2=O)cc1	CHRM5 antagonist 29.7, M5 PAM 51.3, M4 PAM 17.8
CCN1C(=O)/C(=C/C=C2/SCCN2C)SC1=S	none
CNCCCC1c2ccccc2C=Cc2ccccc21	CHRM5 antagonist 99, M4 antag 91
Cc1ccc(C(c2sc3nc(C)nn3c2O)N2CC(C)OC(C)C2)cc1 (stereo not given)	none
CCOC(=O)CCCCCCCCC(=O)Nc1ccc(-n2[nH]c(=O)cc2C)cc1	CHRM5 agonist 23.6
Cc1onc(-c2ccccc2)c1C(=O)NNC(=S)NC(=O)c1ccc(Cl)cc1Cl	CHRM5 agonist 30.3, M4 ag 113.2
Cc1c(Br)c([N+](=O)[O-])nn1CC(=O)N1CCc2ccccc2C1	none
COc1ccc(CNC(=O)CNC(C)c2ccc(F)cc2)cc1 (stereo not given)	M4 antag 53.2
O=C(NCCCN1CCN(Cc2ccccc2)CC1)c1nnc(Cc2c(F)cccc2Cl)o1	none
O=C(NNc1ccc([N+](=O)[O-])cc1)c1ccccc1Cl	none
O=C(/C=C/c1ccccc1[N+](=O)[O-])OCC(=O)N1CCN(c2ccccc2)CC1	none
CN(C)C(=O)c1ccc(NC(=O)COc2ccc([N+](=O)[O-])cc2)cc1	none
CC(C)CCOc1cccc(OCC(=O)Nc2ccncc2)c1	CHRM5 antagonist 33
CC(C)Nc1ccc(Nc2ccnc3cc4ccccc4cc23)cc1	none
CCN(C[C@H]1N[C@@](CC)(C(=O)OC)[C@H]2C(=O)N(C)C(=O)[C@@H]12)C(C)=O	none
Nc1ccc(-c2c3ccc(=O)cc-3oc3cc(O)ccc23)cc1C(=O)O	CHRM5 antagonist 30.1, CHRM5 agonist 203.2, M4 ag 548.1, M4 antag 62.8
NC(=O)c1ccc(NC(=O)C2CC2)cc1	M4 PAM 22
Oc1c(Cl)cc(Cl)cc1CNc1nc2ccccc2[nH]1	CHRM5 antagonist 37
Cn1cc([C@@H]2C[C@H]3CN(Cc4cccc(Cl)c4)C(=O)[C@]34CCCN24)c2ccccc21	M4 antag 30
NS(=O)(=O)c1ccc(CCNC(=O)CCCCCn2c(=S)[nH]c3ccc(Br)cc3c2=O)cc1	CHRM5 antagonist 27.1
COc1cc(C2Nc3cc(Cl)c(S(N)(=O)=O)cc3S(=O)(=O)N2)cc(OC)c1OC (stereo not given)	M4 PAM 24
CCC(C)(C#CCN1CCCCC1)OCCC#N (stereo not given)	CHRM5 antagonist 60.3, M4 antag 47.1
CCOC(=O)c1c(-c2ccc(C)o2)csc1NC(=O)CN(C)CC(=O)Nc1ccc(C)cc1	M4 antag 31.3
